Among the data in ChEMBL document CHEMBL3804758, “Click-based synthesis and antitubercular evaluation of novel dibenzo[b,d]thiophene-1,2,3-triazoles with piperidine, piperazine, morpholine and thiomorpholine appendages” (Bioorg Med Chem Lett, 2016) are MIC values, retold here.

≈ marks a conversion by molar mass, not a printed value.

For the assay, the system named is Mycobacterium tuberculosis. In words: Antimycobacterial activity against Mycobacterium tuberculosis H37Rv ATCC 27294 after 28 days by agar dilution technique. The class given is functional. Particulars: H37Rv ATCC 27294, 672 h. In short, it runs like this: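 Agar dilution in Middlebrook 7H11 with OADC supplement. Two-fold serial dilutions from 50.0 down to 0.4 µg/mL were incorporated into the agar. Inoculum of H37Rv came from fresh 7H11/OADC slants, suspended in saline diluted to […]. 5 μL was spotted per tube, incubated at 37 °C and read after 28 days. MIC was the lowest concentration giving complete growth inhibition, done in triplicate.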
(In agar dilution the substance is mixed into plates at graded concentrations.)

With `OCCN1CCN(CC(c2ccc3sc4ccccc4c3c2)n2cc(-c3ccc(F)cc3Cl)nn2)CC1` (stereo not drawn), the lowest concentration to inhibit growth (MIC) was 12.5 µg/mL (≈ 23.3 µM).
The result for `O=[N+]([O-])c1ccc(-c2cn(C(CN3CCOCC3)c3ccc4sc5ccccc5c4c3)nn2)cc1` (stereo not drawn) reads 50 µg/mL (≈ 103 µM); that for `c1ccc(-c2cn(C(CN3CCNCC3)c3ccc4sc5ccccc5c4c3)nn2)cc1` (stereo not drawn), 12.5 µg/mL (≈ 28.4 µM).
With `CCCCc1cn(C(CN2CCOCC2)c2ccc3sc4ccccc4c3c2)nn1` (stereo not drawn) the figure was 50 µg/mL (≈ 119 µM); with `Fc1ccc(-c2cn(C(CN3CCOCC3)c3ccc4sc5ccccc5c4c3)nn2)c(Cl)c1` (stereo not drawn), 25 µg/mL (≈ 50.7 µM); with `CCCCc1cn(C(CN2CCSCC2)c2ccc3sc4ccccc4c3c2)nn1` (stereo not drawn), 25 µg/mL (≈ 57.3 µM).
The result for `Cc1ccc(-c2cn(C(CN3CCOCC3)c3ccc4sc5ccccc5c4c3)nn2)cc1` (stereo not drawn) reads 25 µg/mL (≈ 55 µM); that for `Fc1ccc(-c2cn(C(CN3CCNCC3)c3ccc4sc5ccccc5c4c3)nn2)c(Cl)c1` (stereo not drawn), 1.56 µg/mL (≈ 3.17 µM).
For the compound `Cc1ccc(-c2cn(C(CN3CCSCC3)c3ccc4sc5ccccc5c4c3)nn2)cc1` (stereo not drawn), the MIC (usually the least concentration at which growth counts as inhibited) came out at 12.5 µg/mL (≈ 26.6 µM).
The result for `Fc1ccc(-c2cn(C(CN3CCSCC3)c3ccc4sc5ccccc5c4c3)nn2)c(Cl)c1` (stereo not drawn) reads 12.5 µg/mL (≈ 24.6 µM).
With `O=[N+]([O-])c1ccc(-c2cn(C(CN3CCN(CCO)CC3)c3ccc4sc5ccccc5c4c3)nn2)cc1` (stereo not drawn) the figure was 12.5 µg/mL (≈ 23.6 µM).
As to `NC(=O)c1cnccn1` [PYRAZINAMIDE], the minimal inhibitory concentration (MIC) amounted to 50 µg/mL (≈ 406 µM).
The result for `O=[N+]([O-])c1ccc(-c2cn(C(CN3CCCCC3)c3ccc4sc5ccccc5c4c3)nn2)cc1` (stereo not drawn) reads 50 µg/mL (≈ 103 µM); that for `O=[N+]([O-])c1ccc(-c2cn(C(CN3CCNCC3)c3ccc4sc5ccccc5c4c3)nn2)cc1` (stereo not drawn), 3.12 µg/mL (≈ 6.44 µM).
The result for `CC(C)(C)c1ccc(-c2cn(C(CN3CCSCC3)c3ccc4sc5ccccc5c4c3)nn2)cc1` (stereo not drawn) reads 6.25 µg/mL (≈ 12.2 µM); that for `O=[N+]([O-])c1ccc(-c2cn(C(CN3CCSCC3)c3ccc4sc5ccccc5c4c3)nn2)cc1` (stereo not drawn), 25 µg/mL (≈ 49.8 µM).
With `c1ccc(-c2cn(C(CN3CCSCC3)c3ccc4sc5ccccc5c4c3)nn2)cc1` (stereo not drawn) the figure was 50 µg/mL (≈ 109 µM); with `Cc1ccc(-c2cn(C(CN3CCN(CCO)CC3)c3ccc4sc5ccccc5c4c3)nn2)cc1` (stereo not drawn), 50 µg/mL (≈ 100 µM); with `Fc1ccc(-c2cn(C(CN3CCCCC3)c3ccc4sc5ccccc5c4c3)nn2)c(Cl)c1` (stereo not drawn), 50 µg/mL (≈ 102 µM).
The compound `CCCCc1cn(C(CN2CCCCC2)c2ccc3sc4ccccc4c3c2)nn1` (stereo not drawn) yielded an MIC of 0.78 µg/mL (≈ 1.86 µM).
On to `CCCCc1cn(C(CN2CCNCC2)c2ccc3sc4ccccc4c3c2)nn1` (stereo not drawn), for which the MIC is 12.5 µg/mL (≈ 29.8 µM). Compared with the last compound, the MIC is about 16-fold higher.
The result for `CC[C@@H](CO)NCCN[C@@H](CC)CO` [ETHAMBUTOL] reads 3.13 µg/mL (≈ 15.3 µM).
The result for `Cc1ccc(-c2cn(C(CN3CCCCC3)c3ccc4sc5ccccc5c4c3)nn2)cc1` (stereo not drawn) reads 50 µg/mL (≈ 110 µM).
In the case of `c1ccc(-c2cn(C(CN3CCCCC3)c3ccc4sc5ccccc5c4c3)nn2)cc1` (stereo not drawn), the MIC was determined as 0.78 µg/mL (≈ 1.78 µM). This MIC lies about 64-fold lower than the previous one.
With `c1ccc(-c2cn(C(CN3CCOCC3)c3ccc4sc5ccccc5c4c3)nn2)cc1` (stereo not drawn) the figure was 50 µg/mL (≈ 113 µM); with `CC(C)(C)c1ccc(-c2cn(C(CN3CCNCC3)c3ccc4sc5ccccc5c4c3)nn2)cc1` (stereo not drawn), 6.25 µg/mL (≈ 12.6 µM).
With `CC(C)(C)c1ccc(-c2cn(C(CN3CCN(CCO)CC3)c3ccc4sc5ccccc5c4c3)nn2)cc1` (stereo not drawn) the figure was 25 µg/mL (≈ 46.3 µM); with `OCCN1CCN(CC(c2ccc3sc4ccccc4c3c2)n2cc(-c3ccccc3)nn2)CC1` (stereo not drawn), 12.5 µg/mL (≈ 25.8 µM); with `CC(C)(C)c1ccc(-c2cn(C(CN3CCCCC3)c3ccc4sc5ccccc5c4c3)nn2)cc1` (stereo not drawn), 3.12 µg/mL (≈ 6.31 µM).
As for `Cc1ccc(-c2cn(C(CN3CCNCC3)c3ccc4sc5ccccc5c4c3)nn2)cc1` (stereo not drawn), 6.25 µg/mL (≈ 13.8 µM) was the least that counted as inhibitory (MIC).
With `CCCCc1cn(C(CN2CCN(CCO)CC2)c2ccc3sc4ccccc4c3c2)nn1` (stereo not drawn) the figure was 6.25 µg/mL (≈ 13.5 µM); with `NNC(=O)c1ccncc1` [ISONIAZID], 0.1 µg/mL (≈ 0.729 µM).
The result for `CC(C)(C)c1ccc(-c2cn(C(CN3CCOCC3)c3ccc4sc5ccccc5c4c3)nn2)cc1` (stereo not drawn) reads 6.25 µg/mL (≈ 12.6 µM).
